Experimental data from ChEMBL document CHEMBL1144320, “Structure-activity relations of azafluorenone and azaanthraquinone as antimicrobial compounds” (2005).
≈ marks a conversion by molar mass, not a printed value.

Key:
Format in all cases: functional
[1] = tested on: Pseudomonas aeruginosa; experiment: Minimum inhibitory concentration against Pseudomonas aeruginosa
Outline: (§1)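 MIC by 2-fold broth dilution in peptone medium containing compound; bacteria grown in test tubes at 37 °C for 2 days. Strains: S. aureus NCTC 8530, B. subtilis IFO 3007, E. coli IFO 3545, P. vulgaris IFO 3851, P. aeruginosa IFO 3080.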

[2] = tested on: Rhodotorula mucilaginosa; experiment: Minimum inhibitory concentration against Rhodotorula rubra
Outline: (§2)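 Strains: S. cerevisiae IFO 0203, S. pombe IFO 0342, C. utilis OUT 6020, R. rubra IFO 0001, A. niger ATCC 6275, P. chrysogenum IFO 4626, R. chinensis IFO 4768, M. mucedo IFO 7684.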

[3] = tested on: Bacillus subtilis; experiment: Minimum inhibitory concentration against Bacillus subtilis; outline: as §1
[4] = tested on: Saccharomyces cerevisiae; experiment: Minimum inhibitory concentration against Saccharomyces cerevisiae; outline: as §2
[5] = tested on: Rhizopus microsporus var. chinensis; experiment: Minimum inhibitory concentration against Rhizopus chinensis; outline: as §2
[6] = tested on: Aspergillus niger; experiment: Minimum inhibitory concentration against Aspergillus niger; outline: as §2
[7] = tested on: Cyberlindnera jadinii; experiment: Minimum inhibitory concentration against Candida utilis; conditions: Williopsis jadinii; outline: as §2
[8] = tested on: Staphylococcus aureus; experiment: Minimum inhibitory concentration against Staphylococcus aureus; outline: as §1
[9] = Minimum inhibitory concentration against Penicillium chrysogenum; outline: as §2
[10] = tested on: Escherichia coli; experiment: Minimum inhibitory concentration against Escherichia coli; outline: as §1
[11] = tested on: Proteus vulgaris; experiment: Minimum inhibitory concentration against Proteus vulgaris; outline: as §1
[12] = tested on: Mucor mucedo; experiment: Minimum inhibitory concentration against Mucor mucedo; outline: as §2
[13] = tested on: Schizosaccharomyces pombe; experiment: Minimum inhibitory concentration against Schizosaccharomyces pombe; outline: as §2

SMILES	MIC [1]	MIC [2]	MIC [3]	MIC [4]	MIC [5]	MIC [6]	MIC [7]	MIC [8]	MIC [9]	MIC [10]	MIC [11]	MIC [12]	MIC [13]
O=C1c2cnccc2C(=O)c2c(O)cccc21	3.13 µg/mL (≈ 13.9 µM)	3.13 µg/mL (≈ 13.9 µM)	3.13 µg/mL (≈ 13.9 µM)	3.13 µg/mL (≈ 13.9 µM)	6.25 µg/mL (≈ 27.8 µM)	3.13 µg/mL (≈ 13.9 µM)	6.25 µg/mL (≈ 27.8 µM)	1.56 µg/mL (≈ 6.93 µM)	1.56 µg/mL (≈ 6.93 µM)	> 100 µg/mL	25 µg/mL (≈ 111 µM)	6.25 µg/mL (≈ 27.8 µM)	0.2 µg/mL (≈ 0.888 µM)
O=C1c2ccncc2C(=O)c2c(O)cccc21	3.13 µg/mL (≈ 13.9 µM)	3.13 µg/mL (≈ 13.9 µM)	3.13 µg/mL (≈ 13.9 µM)	3.13 µg/mL (≈ 13.9 µM)	12.5 µg/mL (≈ 55.5 µM)	3.13 µg/mL (≈ 13.9 µM)	12.5 µg/mL (≈ 55.5 µM)	1.56 µg/mL (≈ 6.93 µM)	1.56 µg/mL (≈ 6.93 µM)	> 100 µg/mL	25 µg/mL (≈ 111 µM)	3.13 µg/mL (≈ 13.9 µM)	0.78 µg/mL (≈ 3.46 µM)
O=C1c2cnccc2C(=O)c2sccc21	1.56 µg/mL (≈ 7.25 µM)	1.56 µg/mL (≈ 7.25 µM)	6.25 µg/mL (≈ 29 µM)	1.56 µg/mL (≈ 7.25 µM)	6.25 µg/mL (≈ 29 µM)	0.78 µg/mL (≈ 3.62 µM)	3.13 µg/mL (≈ 14.5 µM)	1.56 µg/mL (≈ 7.25 µM)	0.78 µg/mL (≈ 3.62 µM)	100 µg/mL (≈ 465 µM)	50 µg/mL (≈ 232 µM)	3.13 µg/mL (≈ 14.5 µM)	0.39 µg/mL (≈ 1.81 µM)
O=C1c2ccccc2C(=O)c2cnccc21	6.25 µg/mL (≈ 29.9 µM)	6.25 µg/mL (≈ 29.9 µM)	3.13 µg/mL (≈ 15 µM)	12.5 µg/mL (≈ 59.8 µM)	12.5 µg/mL (≈ 59.8 µM)	12.5 µg/mL (≈ 59.8 µM)	12.5 µg/mL (≈ 59.8 µM)	6.25 µg/mL (≈ 29.9 µM)	3.13 µg/mL (≈ 15 µM)	> 100 µg/mL	50 µg/mL (≈ 239 µM)	6.25 µg/mL (≈ 29.9 µM)	3.13 µg/mL (≈ 15 µM)
Cc1cnc2c(c1)C(=O)c1cccc(O)c1C2=O	25 µg/mL (≈ 105 µM)	50 µg/mL (≈ 209 µM)	6.25 µg/mL (≈ 26.1 µM)	100 µg/mL (≈ 418 µM)	> 100 µg/mL	> 100 µg/mL	25 µg/mL (≈ 105 µM)	12.5 µg/mL (≈ 52.3 µM)	25 µg/mL (≈ 105 µM)	> 100 µg/mL	100 µg/mL (≈ 418 µM)	25 µg/mL (≈ 105 µM)	12.5 µg/mL (≈ 52.3 µM)
Cc1ccnc2c1C(=O)c1c(O)ccc(O)c1C2=O	12.5 µg/mL (≈ 49 µM)	12.5 µg/mL (≈ 49 µM)	6.25 µg/mL (≈ 24.5 µM)	12.5 µg/mL (≈ 49 µM)	12.5 µg/mL (≈ 49 µM)	50 µg/mL (≈ 196 µM)	12.5 µg/mL (≈ 49 µM)	12.5 µg/mL (≈ 49 µM)	6.25 µg/mL (≈ 24.5 µM)	> 100 µg/mL	100 µg/mL (≈ 392 µM)	12.5 µg/mL (≈ 49 µM)	6.25 µg/mL (≈ 24.5 µM)
Cc1ccnc2c1-c1ccccc1C2=O	50 µg/mL (≈ 256 µM)	100 µg/mL (≈ 512 µM)	50 µg/mL (≈ 256 µM)	> 100 µg/mL	> 100 µg/mL	100 µg/mL (≈ 512 µM)	100 µg/mL (≈ 512 µM)	100 µg/mL (≈ 512 µM)	50 µg/mL (≈ 256 µM)	> 100 µg/mL	100 µg/mL (≈ 512 µM)	100 µg/mL (≈ 512 µM)	100 µg/mL (≈ 512 µM)
Cc1ccnc2c1C(=O)c1cccc(O)c1C2=O	25 µg/mL (≈ 105 µM)	50 µg/mL (≈ 209 µM)	12.5 µg/mL (≈ 52.3 µM)	100 µg/mL (≈ 418 µM)	> 100 µg/mL	> 100 µg/mL	50 µg/mL (≈ 209 µM)	12.5 µg/mL (≈ 52.3 µM)	25 µg/mL (≈ 105 µM)	> 100 µg/mL	50 µg/mL (≈ 209 µM)	50 µg/mL (≈ 209 µM)	12.5 µg/mL (≈ 52.3 µM)
COc1cccc2c1C(=O)c1ccncc1C2=O	6.25 µg/mL (≈ 26.1 µM)	12.5 µg/mL (≈ 52.3 µM)	6.25 µg/mL (≈ 26.1 µM)	25 µg/mL (≈ 105 µM)	25 µg/mL (≈ 105 µM)	12.5 µg/mL (≈ 52.3 µM)	25 µg/mL (≈ 105 µM)	12.5 µg/mL (≈ 52.3 µM)	12.5 µg/mL (≈ 52.3 µM)	> 100 µg/mL	50 µg/mL (≈ 209 µM)	12.5 µg/mL (≈ 52.3 µM)	1.56 µg/mL (≈ 6.52 µM)
COc1cccc2c1C(=O)c1cnccc1C2=O	6.25 µg/mL (≈ 26.1 µM)	6.25 µg/mL (≈ 26.1 µM)	3.13 µg/mL (≈ 13.1 µM)	25 µg/mL (≈ 105 µM)	25 µg/mL (≈ 105 µM)	12.5 µg/mL (≈ 52.3 µM)	25 µg/mL (≈ 105 µM)	12.5 µg/mL (≈ 52.3 µM)	12.5 µg/mL (≈ 52.3 µM)	> 100 µg/mL	50 µg/mL (≈ 209 µM)	25 µg/mL (≈ 105 µM)	3.13 µg/mL (≈ 13.1 µM)
Cc1ccnc2c1C(=O)c1ccccc1C2=O [CLEISTOPHOLINE]	50 µg/mL (≈ 224 µM)	50 µg/mL (≈ 224 µM)	25 µg/mL (≈ 112 µM)	100 µg/mL (≈ 448 µM)	> 100 µg/mL	100 µg/mL (≈ 448 µM)	50 µg/mL (≈ 224 µM)	25 µg/mL (≈ 112 µM)	50 µg/mL (≈ 224 µM)	> 100 µg/mL	50 µg/mL (≈ 224 µM)	50 µg/mL (≈ 224 µM)	25 µg/mL (≈ 112 µM)
Cc1ccnc2c1C(=O)c1ccccc1-2 [ONYCHINE]	100 µg/mL (≈ 512 µM)	100 µg/mL (≈ 512 µM)	100 µg/mL (≈ 512 µM)	100 µg/mL (≈ 512 µM)	> 100 µg/mL	100 µg/mL (≈ 512 µM)	100 µg/mL (≈ 512 µM)	> 100 µg/mL	50 µg/mL (≈ 256 µM)	> 100 µg/mL	100 µg/mL (≈ 512 µM)	> 100 µg/mL	50 µg/mL (≈ 256 µM)
